Where “and” joins values, the source holds several entries; their conditions need not be identical. Equal values may be shown once. Calls of active or inactive are those of the source.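 The calls were made as follows: active = compounds whose fitted half-maximal growth inhibition dose lies at or below twice the top tested dose; inconclusive = flat curve with 30 to 70% growth loss, or bad fit; inactive = the rest.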
test system: S. cerevisiae growth in glucose, OD600, 48 h; assay: yeast proliferation reduction, glucose carbon source – OD600, powder samples, set 4, dose response (AID 624025); settings: not given
In short: (§1)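 Assay system: Saccharomyces cerevisiae yeast cells, growth in glucose medium / Buffer or medium: CSM-glucose medium / Doses: compounds added to wells by pin transfer / Incubation: 48 h static incubation at 30 °C, humidified / Measured by: optical density at 600 nm / Benchmarks: amphotericin B at 10 µM as positive control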

| Structure (SMILES) | AC50 |
| --- | --- |
| CC1/C=C/C=C\C=C\C=C\C=C\C=C\C=C\C(O[C@H]2OC(C)C(O)C(N)C2O)CC2OC(O)(CC(O)CC(O)C(O)CCC(O)CC(O)CC(=O)OC(C)C(C)C1O)CC(O)C2C(=O)O (stereo partly drawn) | 527 nM |

test system: not listed separately; assay: as above; settings: S. cerevisiae growth in glucose, OD600, 48 h; at 3 µM (top of the series)
In short: as §1

| Structure (SMILES) | activity change, negative = inhibition |
| --- | --- |
| CCOC(=O)N1C(=O)C2(CCCCC2)N(c2ccc(C)cc2)C1=S | -14.8% (inactive) and -15% (inactive) |
| C/C=C/[C@@H]1[C@H]2C[C@@H](C)CC[C@@H]2C(C)=C[C@H]1C(=O)c1c(O)c(-c2ccc(O)cc2)c[nH]c1=O | -15.3% (inactive) |
| CCOC(=O)N1C(=O)C2(CCCCC2)N(c2cccc(C)c2)C1=S | -12.2% (inactive) |
| CCOC(=O)N1C(=O)C2(CCCCC2)N(c2ccc(Cl)cc2)C1=S | 0.052% (inactive) |
| CCOC(=O)N1C(=O)C2(CCCCC2)N(c2ccc(C#N)cc2)C1=S | -20.2% (inactive) |
| CCOC(=O)N1C(=O)C2(CCCCC2)N(c2ccccc2)C1=S | -5.67% (inactive) |
| CCOC(=O)N1C(=O)C2(CCCCC2)N(c2ccc(F)cc2)C1=S | -7.11% (inactive) |
